# Results published in PubChem BioAssay.
# Activity calls are given as the source filed them.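 How the source made its calls, unless noted: active means fluorescence slope after compound addition differing from the mean of all tested samples at 99.7% confidence, mostly higher but some lower; inactive means the rest.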
# How the values were obtained:
# [1] = inhibitors of TNFa-induced NFkB p65 translocation, primary screen, imaging, HUVEC, MLSMR starter and 10KST1 sets (AID 438;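 active means inhibition above 20% together with a positive visual image hit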;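 further: compound added about 3h40 before a 20 min TNFalpha stimulation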;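 on inhibition: signal is the nuclear over cytoplasmic p65 intensity ratio per well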); settings: HUVEC TNFa-induced p65 nuclear translocation; cell count: measured here: nuclei count (cytotoxicity indicator), at 2.08 µM; inhibition: at 2 µM, stronger effect = higher value, 0% TNFa-plus-vehicle, 100% no-TNFa wells
# [2] = reduction of polyQ htt aggregates in cells – imaging, exon1htt(103Q)mCFP cells, high-content imaging, primary screen (AID 483;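 active means visual image review flags a hit and inhibition of aggregation exceeds 20%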;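 further: compound exposure lasted 3 days before fixation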;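 on nuclei count: percent of the per-plate median nuclei count of sample wells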); settings: exon1htt(103Q)mCFP cell line, aggregate imaging, at 2 µM; inhibition of aggregation: stronger effect = higher value; nuclei count: measured here: cell count, toxicity
# [3] = endothelial E-selectin expression blockers – imaging, HUVEC, immunofluorescence, MLSMR starter and 10KST1 sets, primary screen (AID 487;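 active means visually confirmed hit in the image check and inhibition above 20%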;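 on inhibition: signal is fraction of cell area covered by stained E-selectin grains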;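 on nuclei count: 100% = median nuclei count of all wells on the same plate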); settings: HUVEC TNFalpha-induced E-selectin immunofluorescence imaging, at 2 µM; inhibition: stronger effect = higher value; nuclei count: measured here: cell number, toxicity
# [4] = target: Voltage-gated potassium channel subunit beta-2 (Rattus norvegicus) (UniProt P62483); test: inhibitors of rat Kvbeta2 reductase activity – biochemical, NADPH fluorescence, primary screen (AID 622;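 active means fluorescence slope higher than the sample average by over 3 SD, cut at about -0.22 in these data, passing the limit was not always enough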;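 further: slope of raw intensity against log time taken from 70 to 1610 s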); settings: recombinant KvBeta, 4-cyanobenzaldehyde reduction, at 10 µM, stronger effect = higher value
# Chain of Voltage-gated potassium channel subunit beta-2 (Rattus norvegicus) (P62483 whole entry, looked up): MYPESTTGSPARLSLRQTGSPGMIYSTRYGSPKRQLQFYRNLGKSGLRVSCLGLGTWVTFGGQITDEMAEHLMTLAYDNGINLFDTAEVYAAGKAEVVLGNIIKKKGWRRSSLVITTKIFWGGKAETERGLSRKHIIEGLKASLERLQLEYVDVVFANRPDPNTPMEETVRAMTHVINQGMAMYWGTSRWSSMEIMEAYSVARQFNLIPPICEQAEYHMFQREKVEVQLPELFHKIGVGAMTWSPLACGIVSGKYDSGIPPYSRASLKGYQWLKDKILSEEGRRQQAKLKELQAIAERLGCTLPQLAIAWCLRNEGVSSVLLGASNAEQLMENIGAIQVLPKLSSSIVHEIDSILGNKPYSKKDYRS
# [5] = target: Voltage-gated potassium channel subunit beta-2 (Rattus norvegicus) (UniProt P62483); test: enhancers of rat Kvbeta2 NADPH turnover – biochemical, NADPH fluorescence, primary screen (AID 623;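 active means NADPH fluorescence slope more negative than the mean of all samples by about 3 SD, 99.7% confidence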;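 further: fluorescence intensity change per second fitted from 20 to 320 s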); settings: Recombinant KvBeta, NADPH fluorescence decrease slope, 10 min; at 10 µM; stronger effect = lower value
# [6] = target: Muscarinic acetylcholine receptor M4 (Homo sapiens) (UniProt P08173); test: M4-linked GIRK flux change, two-sided – cell-based, HEK293 M4/GIRK, thallium flux, BTC-AM, M4 allosteric agonist project, primary screen (AID 625); settings: at 10 µM, actives lie on both sides;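 further: thallium influx through GIRK channels coupled to M4 in HEK293 cells with BTC-AM dye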
# Chain of Muscarinic acetylcholine receptor M4 (Homo sapiens) (P08173 whole entry, looked up): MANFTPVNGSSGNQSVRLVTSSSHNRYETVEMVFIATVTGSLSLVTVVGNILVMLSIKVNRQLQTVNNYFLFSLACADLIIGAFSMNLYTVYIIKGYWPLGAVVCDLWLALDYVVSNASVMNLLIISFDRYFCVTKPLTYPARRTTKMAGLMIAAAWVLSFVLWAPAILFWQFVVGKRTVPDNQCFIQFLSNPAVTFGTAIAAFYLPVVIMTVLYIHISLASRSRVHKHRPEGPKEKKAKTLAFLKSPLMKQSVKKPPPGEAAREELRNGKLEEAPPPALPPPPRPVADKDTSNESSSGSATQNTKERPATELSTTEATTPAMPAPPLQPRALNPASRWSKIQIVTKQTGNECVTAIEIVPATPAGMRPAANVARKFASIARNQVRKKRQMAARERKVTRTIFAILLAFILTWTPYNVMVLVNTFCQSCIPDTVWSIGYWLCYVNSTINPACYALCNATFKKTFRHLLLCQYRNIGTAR
# Procedure, shortened: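 Material – HEK293 cells with M4 receptor and GIRK channels · Buffer or medium – pH 7.3 thallium assay buffer · Doses – one dose, 10 µM final · Timing – cells overnight at 37 °C, BTC-AM loading 1 h, reads 2 min total · Measured by – kinetic fluorescence with BTC-AM dye · Controls – carbachol and DMSO controls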
# [7] = blockers of RIG-like receptor reporter activation – cell-based, Sendai virus stimulus, luciferase, 10K MLSCN set, TLR/RLR signaling modifier project, primary screen (AID 602276;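 active means inhibition at or above 50% at 10 µM; inactive means inhibition below 50%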;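 further: firefly luciferase from ISG56 promoter only with Renilla not read in this screen; 0% = Sendai virus plus DMSO and 100% = medium plus DMSO without virus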); settings: HEK293 RL24 IRF3 luciferase reporter, at 10 µM, stronger effect = higher value
# [8] = TLR3 IRF3 reporter activation blockers – cell-based, poly I:C stimulus, luciferase, 10K MLSCN set, primary screen (AID 602277;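 active means inhibition of the reporter signal at or above 50%; inactive means inhibition below 50%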); settings: HEK293-TLR3 RL24 IRF3 luciferase reporter, at 10 µM, stronger effect = higher value
Compound,cell count [1],inhibition [1],inhibition of aggregation [2],nuclei count [2] [%],inhibition [3],nuclei count [3] [%],fluorescence slope [4],NADPH fluorescence slope [5],fluorescence slope [6],inhibition [7],inhibition [8]
Cc1ccc(-c2nnn(CC(=O)N(CC(=O)NC3CCCCC3)c3cnc4ccccc4c3)n2)o1,300,-7.6% (inactive),27.2% (inactive),94.4,-22.9% (inactive),107,-0.523 (inactive),-2.2e-06 (inactive),0.00469 (inactive),21% (inactive),24.7% (inactive)
Cc1cc(C)n2nc(S(=O)(=O)N(C)Cc3ccccc3)nc2n1,560,-10.1% (inactive),-1.6% (inactive),110,-35.3% (inactive),116,-0.313 (inactive),-3.3e-05 (inactive),0.00664 (inactive),-4.55% (inactive),8.01% (inactive)
Cc1[nH]c2ccccc2c(=O)c1CN(C)Cc1ccccc1,270,2.9% (inactive),13.3% (inactive),97.7,-124% (inactive),117,-0.58 (inactive),2e-05 (inactive),0.00538 (inactive),-21% (inactive),-31.5% (inactive)
O=C(CN1C(=O)NC(Cc2ccccc2)C1=O)Nc1ccccc1 (configuration not stated),436,0% (inactive),8.9% (inactive),59.4,-32.2% (inactive),111,-0.594 (inactive),-5.2e-06 (inactive),0.00658 (inactive),-15.9% (inactive),-20.9% (inactive)
COC(=O)Cc1[nH]nc2c1C(C1C=CCCC1)C(C#N)=C(N)O2 (configuration not stated),592,5.7% (inactive),7.6% (inactive),90.6,-0.2% (inactive),117,-0.41 (inactive),2.6e-05 (inactive),0.00509 (inactive),18.7% (inactive),26.3% (inactive)
CCOC(=O)c1ccc(NC(=O)CC2SC(=NC)N(C)C2=O)cc1 (configuration not stated),401,14.6% (inactive),-8.2% (inactive),103,-14.5% (inactive),110,-0.48 (inactive),-5.8e-05 (inactive),0.00547 (inactive),13.7% (inactive),17.7% (inactive)
CSc1ccccc1NC(=O)CN(Cc1ccccc1)S(C)(=O)=O,768,-15.1% (inactive),-4.2% (inactive),115,-78.6% (inactive),103,-0.564 (inactive),-3.2e-05 (inactive),0.00609 (inactive),21.8% (inactive),19.7% (inactive)
C=CCn1c(=O)[nH]c2cc(C(=O)N3CCN(c4ccc(C(C)=O)cc4)CC3)ccc2c1=O,359,-1.8% (inactive),20.3% (inactive),101,-161% (inactive),106,-0.464 (inactive),1.5e-05 (inactive),0.00531 (inactive),-1.65% (inactive),-9.26% (inactive)
Cc1cc(C)n(CCCNC(=O)c2ccc3c(c2)NC(=O)CS3)n1,722,-0.6% (inactive),-34.8% (inactive),87.8,10.7% (inactive),106,-0.416 (inactive),-1.2e-05 (inactive),0.00708 (inactive),14.3% (inactive),28.3% (inactive)
CCNS(=O)(=O)c1c(C)cc(N2CCCC2=O)cc1C,498,-8% (inactive),4.4% (inactive),88.1,27.7% (inactive),89,-0.438 (inactive),9.1e-05 (inactive),0.00655 (inactive),-1.95% (inactive),0.215% (inactive)
CCOc1cc(N2CCOCC2)c(OCC)cc1NC(=O)COC(=O)CCc1c[nH]c2ccccc12,300,-5.2% (inactive),7.9% (inactive),105,-28% (inactive),109,-0.273 (inactive),-1.5e-05 (inactive),0.00571 (inactive),2.83% (inactive),20.2% (inactive)
C=CS(=O)(=O)c1ccc(Oc2ccc(S(=O)(=O)C=C)cc2)cc1,378,70.2% (active),-3.2% (inactive),80.8,104% (active),121,-0.5 (inactive),-2.6e-05 (inactive),0.00487 (inactive),14.1% (inactive),98.2% (active)
COc1ccc(N2CCC(CNS(=O)(=O)c3cccc(C(F)(F)F)c3)C2)cc1 (configuration not stated),385,5.3% (inactive),30.1% (active),92.1,-33.3% (inactive),132,-0.494 (inactive),-0.000248 (inactive),0.00389 (inactive),7.7% (inactive),2.96% (inactive)
Cc1nn(Cc2ccccc2)c(C)c1NC(=O)CCC(=O)O,667,23.6% (active),-6.6% (inactive),112,17.9% (inactive),105,-0.49 (inactive),1.1e-05 (inactive),0.00488 (inactive),-5.04% (inactive),-12.9% (inactive)
CC(OC(=O)c1cccc(NS(C)(=O)=O)c1)C(=O)Nc1ccc(N2CCOCC2)cc1 (configuration not stated),415,-11.6% (inactive),-32.5% (inactive),101,-52.8% (inactive),148,-0.559 (inactive),-3.1e-05 (inactive),0.0061 (inactive),16.6% (inactive),-7.05% (inactive)
O=C(Nc1ccc2oc(-c3ccncc3)nc2c1)c1cccs1,159,108% (active),-8.6% (inactive),103,14.7% (inactive),113,-0.346 (inactive),-0.000115 (inactive),0.00345 (inactive),-55.9% (inactive),-120% (inactive)
O=C1c2ccccc2C(O)(Cc2ccccc2)N1Cc1ccco1 (configuration not stated),425,-2.9% (inactive),-10.1% (inactive),96.8,-110% (inactive),131,-0.554 (inactive),-1.5e-05 (inactive),0.00578 (inactive),8.83% (inactive),21.9% (inactive)
Cn1c(Cc2csc(N)n2)nnc1SCC(=O)NCc1ccccc1,447,7.3% (inactive),9.5% (inactive),95.3,-12.6% (inactive),118,-0.58 (inactive),-9.4e-06 (inactive),0.00622 (inactive),-2.1% (inactive),13.3% (inactive)
O=C(CSC1=NCCS1)NCc1ccco1,294,0.2% (inactive),16.5% (inactive),87.2,-109% (inactive),108,-0.268 (inactive),1.6e-06 (inactive),0.00551 (inactive),-13.7% (inactive),-22.5% (inactive)
O=c1[nH]c(SCc2cc(=O)n3ccccc3n2)nc2c1CCC2,681,-8.4% (inactive),-47.8% (inactive),87.5,-123% (inactive),106,-0.381 (inactive),2.3e-05 (inactive),0.00602 (inactive),16.7% (inactive),20.7% (inactive)
O=C(CN1C(=O)CC(c2ccco2)Sc2ccccc21)Nc1ccc2c(c1)OCCO2 (configuration not stated),809,-2.8% (inactive),-218% (inactive),99.6,-69.7% (inactive),105,-0.459 (inactive),-1.9e-05 (inactive),0.0054 (inactive),14.9% (inactive),9.54% (inactive)
CCOC(=O)c1c(C)[nH]c(C=Nc2ccccc2)c1O,666,4.3% (inactive),12.6% (inactive),88.7,-28.4% (inactive),103,-0.598 (inactive),5.5e-06 (inactive),0.00349 (inactive),-11% (inactive),-41.4% (inactive)
COc1ccc(NS(=O)(=O)c2c(C)[nH]c(=O)[nH]c2=O)c(OC)c1,409,3.8% (inactive),7.4% (inactive),103,-40.5% (inactive),113,-0.565 (inactive),-2.6e-05 (inactive),0.00529 (inactive),7.23% (inactive),13.8% (inactive)
CCC(C)OC(=O)C1=C(C)NC2=C(C(=O)C(C(=O)OC)C(C)C2)C1c1ccc(N(C)C)cc1 (configuration not stated),280,-2.4% (inactive),12.6% (inactive),104,-8.6% (inactive),115,-0.579 (inactive),2.1e-05 (inactive),0.00551 (inactive),14.7% (inactive),25.6% (inactive)
CS(=O)(=O)N1CCN(C(=O)c2ccc(-c3ccccc3)cc2)CC1,481,4% (inactive),-11% (inactive),108,-287% (inactive),128,-0.541 (inactive),-5.8e-05 (inactive),0.00648 (inactive),18.4% (inactive),22.5% (inactive)
CCOC(=O)CSc1nc2cc(C(=O)NCc3ccco3)ccc2c(=O)n1C1CCCCC1,455,4.3% (inactive),-11.8% (inactive),92,10% (inactive),93.7,-0.397 (inactive),-5.9e-05 (inactive),0.00847 (inactive),12.1% (inactive),18.6% (inactive)
Oc1c(Cl)cc(Cl)c2c1NCCC2,313,0.4% (inactive),-13.1% (inactive),100,-47.5% (inactive),91.9,-0.466 (inactive),-3e-05 (inactive),0.00523 (inactive),11.2% (inactive),31.8% (inactive)
